Assay outcomes as filed in PubChem.
The list is not random: actives were taken first. Their share in the collection is about 2.2%.
FN deposition inh – fibronectin deposition inhibition | AID 743247 | inhibition, % at 12.6 µM | AH1F fibroblasts, Alexa488-fibronectin deposition fluorescence, overnight | 350,000 compounds, 0.086% hits;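 active = mean inhibition across replicates of 30% or more, regardless of how many single replicates reach that level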;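 note: positive control wells lacked labelled fibronectin entirely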
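Material – AH1F fibroblast monolayer, labelled fibronectin deposition · Reagent – labelled fibronectin 24 nM · Timing – 1 h adhesion, overnight exposure · Measured by – fluorescence at 485 nm excitation, 525 nm emission · Read-out – inhibition of fibronectin deposition signal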
ERAP1 inh – inhibitors of human ERAP1 aminopeptidase; Q9NZ08; recombinant ERAP1, Leu-AMC fluorescence, 60 min; inhibition, % at 10.7 µM; 340,000 compounds, 0.15% hits; AID 652197;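 active = mean replicate inhibition of at least 30%, or all replicates individually reaching that 30% level; inactive = mean below 30% and not every replicate reaching it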;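 note: 0% = neutral control wells and 100% = L-leucinethiol positive control wells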
FGF22 binding – FGF22 (human) thermal shift binding | 340,000 compounds, 1.5% hits | recombinant FGF22 thermal shift, SYPRO orange fluorescence; percent of sucrose octasulfate shift, DMSO zero | activity (Tm shift, normalised), % at 9.99 µM | Q9HCT0;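 active = mean Tm shift, scaled 0 neutral to 100 positive control, at about 1.3% or above, every replicate too, limit read from the data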
Target sequence (Q9HCT0 whole entry, looked up): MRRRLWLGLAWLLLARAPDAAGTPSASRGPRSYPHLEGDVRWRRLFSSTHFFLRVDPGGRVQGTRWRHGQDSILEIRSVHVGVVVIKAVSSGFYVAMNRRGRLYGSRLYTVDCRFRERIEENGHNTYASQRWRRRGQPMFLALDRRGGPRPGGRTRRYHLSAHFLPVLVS
SIRT5 block – inhibitors of human sirtuin-5 desuccinylase; Q9NXA8; Purified SirT5, succinyl-peptide AMC, trypsin-coupled fluorescence; inhibition, % at 15 µM; 330,000 compounds, 1.1% hits; AID 652115; in the data active = inhibition above about 15%
Target sequence (Q9NXA8 whole entry, looked up): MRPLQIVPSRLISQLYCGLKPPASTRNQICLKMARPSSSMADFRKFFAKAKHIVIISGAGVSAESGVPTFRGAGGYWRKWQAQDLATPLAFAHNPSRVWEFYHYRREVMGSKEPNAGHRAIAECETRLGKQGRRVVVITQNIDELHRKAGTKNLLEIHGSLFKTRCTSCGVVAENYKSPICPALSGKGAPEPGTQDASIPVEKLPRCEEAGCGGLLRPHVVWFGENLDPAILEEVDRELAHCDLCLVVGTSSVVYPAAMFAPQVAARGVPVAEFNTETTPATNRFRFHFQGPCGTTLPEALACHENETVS
PGC1a acetyl inh – PGC1a acetylation modulation, inhibitor mode. U2OS PGC1a acetylation, AlphaScreen anti-acetyl-lysine; with virally co-expressed GCN5 acetyltransferase. inhibition, % at 15.6 µM. 350,000 compounds, 0.17% hits. AID 651687;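 active = every replicate shows inhibition of at least 40%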;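 note: 0% = neutral control wells and 100% = positive control wells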
* marks the source's active call; other numbers are inactive results; ! = not confirmed by another sample.

CCOC(=O)N1CCN(C(=O)C2CCN(S(=O)(=O)c3ccc(C)cc3)CC2)CC1 was read as FN deposition inh 5.1.
`C[C@@H]1CN([C@H](C)CO)C(=O)c2cc(NC(=O)NC3CCCCC3)ccc2O[C@@H](C)CCCCO[C@H]1CN(C)S(=O)(=O)c1ccc(Cl)cc1` gave ERAP1 inh 1.8, SIRT5 block 15.5* and PGC1a acetyl inh 1.5.
`CC(C)(C)[S@@](=O)N1Cc2cc(C(=O)NCc3ccncc3)nc(-c3cccc(-c4ccncc4)c3)c2[C@H]1CCO` gave FN deposition inh 9.4, ERAP1 inh -10.1, FGF22 binding 0.1, SIRT5 block -1.2 and PGC1a acetyl inh 4.5.
Screening O=C(NNc1cccc(Cl)n1)Nc1ccc(F)cc1 returned FN deposition inh -0.6, ERAP1 inh -0.5, FGF22 binding 43.8*, SIRT5 block 4.8 and PGC1a acetyl inh 4.7.
`CC(=O)N(C)C[C@H]1Oc2ncc(-c3ccccc3F)cc2C(=O)N([C@H](C)CO)C[C@@H]1C` gave FN deposition inh 4.2, ERAP1 inh -1.0, FGF22 binding -0.1, SIRT5 block -2.1 and PGC1a acetyl inh 8.8.
For c1nc(N2CCOCC2)c2c3c(sc2n1)CCCC3 the results were FN deposition inh -8.7, ERAP1 inh 2.6, SIRT5 block 35.8* and PGC1a acetyl inh 5.8.
`C/C(=N\NC(=O)c1cc(-c2ccc(Br)s2)[nH]n1)c1ccncc1` gave FN deposition inh 21.4, ERAP1 inh 3.4, FGF22 binding 0.1, SIRT5 block 8.7 and PGC1a acetyl inh 1.1.
For CN1CCCC1CCNc1ccc2oc3ccccc3c(=O)c2c1 (stereo not given) the results were FN deposition inh -16.8, ERAP1 inh -2.2, FGF22 binding -0.1 and SIRT5 block -2.9.
Cc1ccc(C(=O)Nc2cccc(C(F)(F)F)c2)cc1NC(=O)c1c[nH]c2cc(C(F)(F)F)ccc2c1=O was read as FN deposition inh 1.9, ERAP1 inh 5.2, FGF22 binding 44.0*, SIRT5 block -4.4 and PGC1a acetyl inh 22.4.
For O=C(CC1CC1)N1[C@@H](CO)[C@@H]2c3ccccc3N(S(=O)(=O)c3ccc(F)cc3)C[C@@H]21 the results were ERAP1 inh 1.2, FGF22 binding 0.7, SIRT5 block 25.5* and PGC1a acetyl inh -8.5.
`C[C@@H]1CN([C@@H](C)CO)C(=O)c2cccc(NC(=O)CCCCCC(=O)Nc3ccccc3N)c2O[C@@H]1CN(C)C(=O)NC1CCCCC1` gave FN deposition inh -14.0, ERAP1 inh 0.8, FGF22 binding 0.5, SIRT5 block 5.7 and PGC1a acetyl inh 0.5.
For CO[C@H]1CN(C)C(=O)c2cc(C#N)ccc2OC[C@H]2O[C@@H](CC[C@H]2OC)CCN(C)C(=O)[C@@H]1C the results were FN deposition inh 4.2, ERAP1 inh 0.6, FGF22 binding 0.1, SIRT5 block -2.5 and PGC1a acetyl inh -9.9.
Cc1ccccc1S(=O)(=O)N1CC[C@@H]2[C@H]1c1cc(-c3cccc(C#N)c3)ccc1N(C)[C@H]2CO was read as FN deposition inh 7.6, ERAP1 inh 0.0, FGF22 binding -0.2, SIRT5 block -0.7 and PGC1a acetyl inh -8.8.
For c1ccc(-c2nnsc2-c2ncc[nH]2)cc1 the results were FN deposition inh -5.4, ERAP1 inh -3.5, FGF22 binding 0.1, SIRT5 block 10.7 and PGC1a acetyl inh 1.6.
Screening COc1ccccc1-c1ccc([C@H]2[C@H](C#N)N[C@@H]2CO)cc1 returned FN deposition inh -13.1, ERAP1 inh -1.7, FGF22 binding -0.2, SIRT5 block 4.4 and PGC1a acetyl inh -1.6.
Screening COc1cccc(S(=O)(=O)N(C)C[C@@H]2Oc3cc(C4=CCCC4)ccc3S(=O)(=O)N([C@H](C)CO)C[C@@H]2C)c1 returned FN deposition inh -25.5, ERAP1 inh -0.4, FGF22 binding -0.2, SIRT5 block -6.1 and PGC1a acetyl inh -58.6.
For CCS(=O)(=O)N1CC(=O)N2[C@H](CO)[C@H](c3ccc(C4=CCCCC4)cc3)[C@@H]2C1 the results were FN deposition inh -6.5, SIRT5 block 22.1* and PGC1a acetyl inh 0.5.
COc1cccc(C(=O)Nc2ccc3c(c2)OC[C@@H](C)NC[C@H](C)[C@@H](OC)CN(C)C3=O)c1 was read as FN deposition inh 8.8, ERAP1 inh -0.3, FGF22 binding -0.2, SIRT5 block -3.5 and PGC1a acetyl inh 5.0.
For Cc1cc(C)n2c(Nc3ccc4c(c3)OCCO4)c(-c3ccccn3)nc2n1 the results were FN deposition inh -3.1, ERAP1 inh 54.3* and FGF22 binding -0.1.
For O=C(Nc1cccc(-c2nnc(-c3ccco3)o2)c1)c1ccccc1 the results were FN deposition inh 15.6, ERAP1 inh -8.6, FGF22 binding 43.1*, SIRT5 block 1.1 and PGC1a acetyl inh -6.6.
CC(C)CC#Cc1ccc2c(c1)O[C@H](CN(C)C(=O)C1CCCCC1)[C@@H](C)CN([C@@H](C)CO)S2(=O)=O was read as FN deposition inh -18.2, ERAP1 inh -1.8, FGF22 binding -0.5, SIRT5 block 26.9* and PGC1a acetyl inh 34.8.
Screening O=C1C=CC2(O[C@H](c3ccccc3)[C@@H](c3ccccc3)O2)[C@H](Sc2ccccc2O)C1 returned FN deposition inh 44.8*, ERAP1 inh 32.7*, FGF22 binding -0.2 and SIRT5 block -8.8.
For O=C(C[C@@H]1CC[C@H](NC(=O)CN2CCOCC2)[C@H](CO)O1)NC1CCCCC1 the results were FN deposition inh -10.7, ERAP1 inh -0.6, FGF22 binding 0.0, SIRT5 block -2.1 and PGC1a acetyl inh 0.6.
For CCCC#Cc1ccc2c(c1)O[C@H](CN(C)S(=O)(=O)c1cccc(F)c1)[C@@H](C)CN([C@@H](C)CO)S2(=O)=O the results were ERAP1 inh -3.9, FGF22 binding -0.5, SIRT5 block -1.1 and PGC1a acetyl inh -17.4.
For CC[C@H]1c2[nH]c3ccc(C(C)C)cc3c2[C@@H]2CCN3C(=O)CCC[C@H]1[C@H]23 the results were FN deposition inh 5.0, ERAP1 inh 1.7, FGF22 binding -0.3, SIRT5 block -5.6 and PGC1a acetyl inh -6.8.
`CN(C)C(=O)c1cccc(-c2ccc(C3[C@@H]4CN(C(=O)c5ccccn5)C[C@H]3N4)cc2)c1` (stereo not given in full) gave FN deposition inh -7.1, ERAP1 inh 1.1, SIRT5 block 21.8*! and PGC1a acetyl inh 4.8.
`Cc1ccc([C@@H]2CC=C(C(=O)O)[C@H](c3ccc(C(C)(C)C)cc3)N2S(=O)(=O)c2ccc(C)cc2)cc1` gave FN deposition inh 0.5, ERAP1 inh 1.4, FGF22 binding -0.2, SIRT5 block 7.2 and PGC1a acetyl inh 5.7.
Screening COCCn1nnnc1C(c1cc2cc(OC)ccc2[nH]c1=O)N1CCC(Cc2ccccc2)CC1 (stereo not given) returned ERAP1 inh 1.2, FGF22 binding 0.5, SIRT5 block 17.4* and PGC1a acetyl inh 15.6.
Screening COCC(=O)N(C)C[C@@H]1Oc2cc(-c3cccnc3)ccc2S(=O)(=O)N([C@H](C)CO)C[C@@H]1C returned FN deposition inh -5.2, ERAP1 inh -1.6, FGF22 binding -0.2, SIRT5 block -2.7 and PGC1a acetyl inh 14.7.
`CCCC#Cc1ccc2c(c1)O[C@@H](CN(C)C(=O)c1ccccc1)[C@H](C)CN([C@@H](C)CO)S2(=O)=O` gave FN deposition inh -3.3, ERAP1 inh 0.4, FGF22 binding -0.4, SIRT5 block 1.3 and PGC1a acetyl inh 9.4.
